Article PMC6993754 (Pharmacology Research & Perspectives, 2020)

B1: recombinant CYP2J2 (Homo sapiens) (protein)
chain: MLAAMGSLAAALWAVVHPRTLLLGTVAFLLAADFLKRRRPKNYPPGPWRLPFLGNFFLVDFEQSHLEVQLFVKKYGNLFSLELGDISAVLITGLPLIKEALIHMDQNFGNRPVTPMREHIFKKNGLIMSSGQAWKEQRRFTLTALRNFGLGKKSLEERIQEEAQHLTEAIKEENGQPFDPHFKINNAVSNIICSITFGERFEYQDSWFQQLLKLLDEVTYLEASKTCQLYNVFPWIMKFLPGPHQTLFSNWKKLKLFVSHMIDKHRKDWNPAETRDFIDAYLKEMSKHTGNPTSSFHEENLICSTLDLFFAGTETTSTTLRWALLYMALYPEIQEKVQAEIDRVIGQGQQPSTAARESMPYTNAVIHEVQRMGNIIPLNVPREVTVDTTLAGYHLPKGTMILTNLTALHRDPTEWATPDTFNPDHFLENGQFKKREAFMPFSIGKRACLGEQLARTELFIFFTSLMQKFTFRPPNNEKLSLKFRMGITISPVSHRLCAVPQV

Experiments:
[1] = tested on: human brain microsomes (HBMs); test: Screening of STS‐135 oxidative metabolism with HBMs; type: in vitro ADME; conditions: STS‐135 50 µmol/L
Method in brief: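 Pooled 50-donor human brain microsomes with test compound (50 µmol/L, 2% DMSO) in 0.1 mol/L KPO₄, pH 7.4. Stopped with equal-volume ethanol, centrifuged; UPLC-UV at 300 nm for M21/M25. No-substrate, no-protein and no-NADPH controls; triplicate; nmol/mg protein/min.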

recombinant CYP2J2 = biological target: T1, recombinant CYP2J2 (Homo sapiens, UniProt P51589)
T1 sequence (P51589 1-502): B1 chain

human hepatocytes = conditions: oxidation, hydrolysis, and glucuronidation; cited from earlier work
CB2 receptor = conditions: cited from earlier work
[2] = Time‐dependent metabolism of STS‐135 in genotyped HLMs CYP3A5*1/*1; type: in vitro ADME; conditions: human, genotyped CYP3A5*1/*1 human liver microsomes, pH 7.4
Method in brief: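 CYP3A5-genotyped human liver microsomes (*1/*1 or *3/*3) incubated with test compound in 0.1 mol/L KPO₄, pH 7.4, with NADPH-regenerating system at 37°C. Sampled at 0, 10, 20, 30, 45, 60, 90 and 120 min, ethanol-stopped, centrifuged and analysed by UPLC-UV (300 nm) for parent depletion. Half-life determined directly by linear regression; triplicate reactions.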

CB1 receptor = conditions: cited from earlier work
not read = substrate: O=C(NC12CC3CC(CC(C3)C1)C2)c1cn(CCCCCF)c2ccccc12; test: not read; conditions: 37.0 °C

| Molecule | Specific activity, formation of M21 [1] | Specific activity, formation of M25 [1] | K m, production of M25 (Figure 6 legend) (recombinant CYP2J2) | Number of metabolites formed (human hepatocytes) | Agonist activity at CB2 receptor (CB2 receptor) | half-life [2] | Agonist activity at CB1 receptor (CB1 receptor) | Km (not read) | Vmax (not read) |
| --- | --- | --- | --- | --- | --- | --- | --- | --- | --- |
| O=C(NC12CC3CC(CC(C3)C1)C2)c1cn(CCCCCF)c2ccccc12 [STS‐135, N‐(adamantan‐1‐yl)‐1‐(5‐fluoropentyl)‐1H‐indole‐3‐carboxamide] | no detectable metabolites | no detectable metabolites | 11.2389 ± 1.733 | 29 metabolites | potent agonist | 21.1 min | potent agonist |  |  |
| B1 |  |  |  |  |  |  |  | 11.2 ± 1.7 µM | 17.2 ± 0.5 pmol/min/mg protein |
